Results published in ChEMBL document CHEMBL1150377, “Design of antiangiogenic hypoxic cell radiosensitizers: 2-nitroimidazoles containing a 2-aminomethylene-4-cyclopentene-1,3-dione moiety” (Bioorg Med Chem, 2008).

What was measured:
[1] = biological target: Matrix metalloproteinase-9 (Bos taurus, UniProt P52176); test: Inhibition of bovine arterial endothelial cell MMP9; type: cell-based
Gallus gallus = species on record: Gallus gallus; test: Antiangiogenic activity in chick embryo chorioallantoic membrane assessed as number of eggs showing 3 mm avascular zone at 100 ug relative to control; type: functional, tissue-based
Procedure, shortened: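 Chick CAM assay on 4-day-old embryos in shell; 10 µL sample in 1% methyl cellulose/0.9% NaCl applied inside a ring on the CAM, 48 h at 37.6 °C, then fat emulsion injected to show vessels. Six eggs per group, repeated more than three times. Inhibition (%) = eggs with ≥3 mm avascular zone around ring / eggs in group ×100.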

[2] = biological target: 72 kDa type IV collagenase (Homo sapiens, UniProt P08253); test: Inhibition of human bowes melanoma cell MMP2
[3] = Radiosensitizing activity in mouse EMT6/KU cells assessed as enhancement ratio reducing surviving fraction of cells at […] after 5 to 7 days; type: functional
Procedure, shortened: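 They were then irradiated with 6 MV X-rays at 2.0 Gy/min, replated, and scored for colonies after 5–7 days. Survival curves were least-squares fitted. ER is the ratio of radiation doses giving 1% survival.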

[4] = biological target: Epidermal growth factor receptor (Homo sapiens, UniProt P00533); test: Inhibition of human A431 cell EGFRK assessed as 32P phosphorylation by scintillation counter; type: cell-based; details: a-431
Procedure, shortened: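 Solubilized A431 cell lysate, debris removed, incubated with or without EGF for 30 min at 25 °C. Reaction started with [γ-³²P]ATP, 10 min at 0 °C. After stopping and washing, receptor phosphorylation measured as ³²P by scintillation counting.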

[5] = biological target: Vascular endothelial growth factor receptor 1 (Homo sapiens, UniProt P17948); test: Inhibition of Flt1 expressed in mouse NIH3T3 cells by autoradiography; type: cell-based
[6] = Radiosensitizing activity in mouse EMT6/KU cells assessed as enhancement ratio reducing surviving fraction of cells at 1 mM after 5 to 7 days; type: functional
Procedure, shortened: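 EMT6/KU cells at 2×10⁶ cells/mL in drug-containing MEM in glass tubes, made hypoxic with 95% N₂/5% CO₂ for 60 min. Irradiated with 6 MV X-rays at 2.0 Gy/min, then plated. After 5–7 days replated for colony formation. Survival curves fitted by least squares; ER = ratio of radiation doses giving 1% survival.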

Sequence of Matrix metalloproteinase-9 (P52176 whole entry): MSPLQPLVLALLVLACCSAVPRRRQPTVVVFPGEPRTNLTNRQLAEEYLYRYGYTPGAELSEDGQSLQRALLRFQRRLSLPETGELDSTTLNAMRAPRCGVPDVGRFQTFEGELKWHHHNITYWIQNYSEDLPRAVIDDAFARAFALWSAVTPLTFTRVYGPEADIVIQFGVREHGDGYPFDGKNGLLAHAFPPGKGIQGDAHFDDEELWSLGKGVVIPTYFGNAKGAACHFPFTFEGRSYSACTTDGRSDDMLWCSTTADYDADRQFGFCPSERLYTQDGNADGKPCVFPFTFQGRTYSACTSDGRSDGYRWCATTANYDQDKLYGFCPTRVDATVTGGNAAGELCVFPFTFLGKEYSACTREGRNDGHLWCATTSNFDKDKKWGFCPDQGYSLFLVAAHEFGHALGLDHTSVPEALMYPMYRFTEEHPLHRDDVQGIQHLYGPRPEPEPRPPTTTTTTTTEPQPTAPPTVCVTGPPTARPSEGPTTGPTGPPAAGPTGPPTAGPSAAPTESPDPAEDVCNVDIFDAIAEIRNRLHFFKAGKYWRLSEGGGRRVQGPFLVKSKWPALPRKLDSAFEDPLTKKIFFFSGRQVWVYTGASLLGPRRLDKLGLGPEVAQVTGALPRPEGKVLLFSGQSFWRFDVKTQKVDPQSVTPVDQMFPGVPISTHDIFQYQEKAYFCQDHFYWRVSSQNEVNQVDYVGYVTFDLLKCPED
Sequence of Vascular endothelial growth factor receptor 1 (P17948 whole entry): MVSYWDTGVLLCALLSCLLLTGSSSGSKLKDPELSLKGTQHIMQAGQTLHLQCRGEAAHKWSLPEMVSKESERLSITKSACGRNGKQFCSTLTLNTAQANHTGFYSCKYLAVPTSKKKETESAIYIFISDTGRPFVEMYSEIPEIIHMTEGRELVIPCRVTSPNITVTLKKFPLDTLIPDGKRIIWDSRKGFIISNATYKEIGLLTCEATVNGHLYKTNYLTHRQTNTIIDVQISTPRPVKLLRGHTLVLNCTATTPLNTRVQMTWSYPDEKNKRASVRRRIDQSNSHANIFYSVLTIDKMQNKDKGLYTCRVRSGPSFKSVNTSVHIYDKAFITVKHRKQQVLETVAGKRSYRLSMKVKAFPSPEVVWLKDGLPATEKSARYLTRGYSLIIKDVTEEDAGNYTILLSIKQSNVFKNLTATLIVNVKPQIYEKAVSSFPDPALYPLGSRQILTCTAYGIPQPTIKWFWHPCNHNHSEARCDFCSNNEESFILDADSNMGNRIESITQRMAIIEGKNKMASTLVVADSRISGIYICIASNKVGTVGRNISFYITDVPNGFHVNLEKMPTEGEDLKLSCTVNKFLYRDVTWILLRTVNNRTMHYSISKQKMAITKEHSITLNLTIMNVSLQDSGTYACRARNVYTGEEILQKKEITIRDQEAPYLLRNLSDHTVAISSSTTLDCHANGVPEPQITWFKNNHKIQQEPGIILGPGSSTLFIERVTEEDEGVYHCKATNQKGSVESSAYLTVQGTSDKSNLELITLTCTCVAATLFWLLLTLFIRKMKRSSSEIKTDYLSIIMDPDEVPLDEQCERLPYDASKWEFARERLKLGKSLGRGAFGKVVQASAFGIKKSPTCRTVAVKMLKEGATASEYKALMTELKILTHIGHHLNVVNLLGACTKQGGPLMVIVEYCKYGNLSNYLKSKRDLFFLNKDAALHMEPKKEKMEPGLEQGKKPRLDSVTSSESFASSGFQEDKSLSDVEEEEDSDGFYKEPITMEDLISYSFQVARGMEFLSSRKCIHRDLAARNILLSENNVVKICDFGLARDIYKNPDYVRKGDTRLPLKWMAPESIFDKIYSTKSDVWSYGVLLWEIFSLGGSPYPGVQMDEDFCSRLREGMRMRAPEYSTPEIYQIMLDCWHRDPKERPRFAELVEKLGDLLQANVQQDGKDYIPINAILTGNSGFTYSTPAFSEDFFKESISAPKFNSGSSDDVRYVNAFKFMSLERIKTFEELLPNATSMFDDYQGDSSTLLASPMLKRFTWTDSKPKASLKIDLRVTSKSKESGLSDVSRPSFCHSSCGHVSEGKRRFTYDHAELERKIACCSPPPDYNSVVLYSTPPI
Sequence of 72 kDa type IV collagenase (P08253 whole entry): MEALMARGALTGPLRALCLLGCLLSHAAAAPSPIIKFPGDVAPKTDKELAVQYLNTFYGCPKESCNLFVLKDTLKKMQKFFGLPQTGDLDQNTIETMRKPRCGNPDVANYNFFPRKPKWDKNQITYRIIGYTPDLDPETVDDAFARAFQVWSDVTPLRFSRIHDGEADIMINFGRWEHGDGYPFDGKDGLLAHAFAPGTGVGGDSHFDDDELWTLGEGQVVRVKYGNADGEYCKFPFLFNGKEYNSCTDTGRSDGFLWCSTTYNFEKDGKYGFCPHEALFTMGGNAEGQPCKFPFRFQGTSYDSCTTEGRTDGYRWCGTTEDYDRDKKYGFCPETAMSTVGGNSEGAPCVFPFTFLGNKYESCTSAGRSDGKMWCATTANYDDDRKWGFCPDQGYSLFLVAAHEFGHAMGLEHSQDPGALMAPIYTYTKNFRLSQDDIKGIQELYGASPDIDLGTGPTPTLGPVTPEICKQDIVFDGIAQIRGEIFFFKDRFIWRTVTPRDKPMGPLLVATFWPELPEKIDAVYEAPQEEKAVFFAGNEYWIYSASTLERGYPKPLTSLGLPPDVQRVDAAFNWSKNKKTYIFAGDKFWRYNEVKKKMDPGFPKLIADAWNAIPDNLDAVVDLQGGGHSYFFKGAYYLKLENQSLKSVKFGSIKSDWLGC
Sequence of Epidermal growth factor receptor (P00533 whole entry): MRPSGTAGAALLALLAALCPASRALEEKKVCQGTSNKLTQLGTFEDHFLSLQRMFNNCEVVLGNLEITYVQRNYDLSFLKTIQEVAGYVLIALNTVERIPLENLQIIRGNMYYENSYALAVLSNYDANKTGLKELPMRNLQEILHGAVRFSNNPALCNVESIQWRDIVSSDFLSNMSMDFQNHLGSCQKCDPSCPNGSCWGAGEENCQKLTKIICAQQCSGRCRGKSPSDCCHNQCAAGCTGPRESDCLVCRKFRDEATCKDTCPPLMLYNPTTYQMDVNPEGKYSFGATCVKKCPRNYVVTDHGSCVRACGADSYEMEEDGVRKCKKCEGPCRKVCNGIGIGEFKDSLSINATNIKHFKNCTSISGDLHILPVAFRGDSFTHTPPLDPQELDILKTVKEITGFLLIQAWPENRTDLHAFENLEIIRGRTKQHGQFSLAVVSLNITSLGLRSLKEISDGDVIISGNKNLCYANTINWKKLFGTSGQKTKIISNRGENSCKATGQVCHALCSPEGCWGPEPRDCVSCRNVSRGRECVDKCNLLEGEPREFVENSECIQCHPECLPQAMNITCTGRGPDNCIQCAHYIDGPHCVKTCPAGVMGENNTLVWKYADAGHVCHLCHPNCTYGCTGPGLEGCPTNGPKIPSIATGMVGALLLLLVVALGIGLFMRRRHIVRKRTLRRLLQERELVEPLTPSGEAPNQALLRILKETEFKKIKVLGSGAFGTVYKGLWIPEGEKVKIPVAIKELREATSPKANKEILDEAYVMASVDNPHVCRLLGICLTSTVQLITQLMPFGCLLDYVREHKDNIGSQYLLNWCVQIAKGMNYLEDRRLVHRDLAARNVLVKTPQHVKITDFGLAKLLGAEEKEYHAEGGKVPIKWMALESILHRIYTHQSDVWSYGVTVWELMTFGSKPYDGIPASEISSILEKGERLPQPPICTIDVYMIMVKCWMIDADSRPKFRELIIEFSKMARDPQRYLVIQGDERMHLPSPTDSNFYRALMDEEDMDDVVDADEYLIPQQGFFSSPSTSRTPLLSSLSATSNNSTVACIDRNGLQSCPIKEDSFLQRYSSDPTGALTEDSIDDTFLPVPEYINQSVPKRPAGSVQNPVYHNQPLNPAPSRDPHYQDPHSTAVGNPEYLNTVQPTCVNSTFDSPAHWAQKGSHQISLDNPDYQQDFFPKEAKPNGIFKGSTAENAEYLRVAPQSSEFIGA

COC[C@H](Cn1ccnc1[N+](=O)[O-])OC(=O)c1ccc(NC(=O)C(F)(F)F)cc1
IC50 [1]: > 240 µM⁻¹
inhibition (Gallus gallus): 83%
IC50 [2]: > 240 µM⁻¹
Ratio [3]: 1.84

COC[C@@H](Cn1ccnc1[N+](=O)[O-])OC(=O)c1ccc(NC(=O)C(F)(F)F)cc1
IC50 [1]: > 240 µM⁻¹
inhibition (Gallus gallus): 43%
IC50 [2]: > 240 µM⁻¹
Ratio [3]: 2.02

CC(C)(C)c1ccc(OC[C@H](Cn2ccnc2[N+](=O)[O-])OC(=O)c2ccc(NC=C3C(=O)C=CC3=O)cc2)cc1
IC50 [1]: 103 µM⁻¹
IC50 [4]: 18.4 µM⁻¹
IC50 [5]: 184 µM⁻¹
IC50 [2]: 183 µM⁻¹

CC(C)(C)c1ccc(OC[C@@H](Cn2ccnc2[N+](=O)[O-])OC(=O)c2ccc(NC=C3C(=O)C=CC3=O)cc2)cc1
IC50 [1]: 67 µM⁻¹
IC50 [4]: 1.8 µM⁻¹
IC50 [5]: 18.4 µM⁻¹

COC[C@@H](Cn1ccnc1[N+](=O)[O-])OC(=O)c1ccc(NC=C2C(=O)C=CC2=O)cc1
IC50 [1]: 53 µM⁻¹
IC50 [5]: 23.4 µM⁻¹
IC50 [2]: 24 µM⁻¹

O=C(Cn1ccnc1[N+](=O)[O-])NCCO [ETANIDAZOLE]
Ratio [6]: 1.72

COC[C@H](Cn1ccnc1[N+](=O)[O-])OC(=O)c1ccc(NC=C2C(=O)C=CC2=O)cc1
IC50 [4]: 23 µM⁻¹
